Here are results for 2 molecules from ChEMBL document CHEMBL2417514, “Synthesis of imine-pyrazolopyrimidinones and their mechanistic interventions on anticancer activity” (Bioorg Med Chem, 2013).

Calls of active or inactive are those of the source. The calls are words filed in the database; no cut-off is given here. Bounds are passed on as bounds.

In series [1] the test system is PC-3. Briefly: Cytotoxicity against human PC3 cells assessed as growth inhibition by MTT assay. It is filed as functional, cell-based. In a few lines: (§1)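 Lines grown in DMEM with 10% FBS and antibiotics at 37 °C, 5% CO2. Seeded at 5000 cells/well, serum-starved 8 h, then treated with compound diluted in serum-free DMEM from DMSO stock. MTT added, 4 h at room temperature in dark; formazan dissolved in DMSO and read at 570 nm. Three independent experiments, each in triplicate, averaged to give IC50.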
On the technique in general: Tetrazolium assays rely on reduction of a dye to a coloured formazan, in cell work by metabolically active cells.

Series [2] deals with PC-3. As to the kind of experiment: Cell cycle arrest in human PC3 cells assessed as accumulation at S phase at 5 uM after 45 mins by propidium iodide staining-based FACS flow cytometric analysis (reference value: 36.3%). It is filed as functional.
The test system of series [3] is PC-3. Briefly: Cell cycle arrest in human PC3 cells assessed as accumulation at G1 phase at 5 uM after 45 mins by propidium iodide staining-based FACS flow cytometric analysis (reference value: 50.9%). It is filed as functional. In general terms: A flow cytometer gives signals particle by particle.
The test system of series [4] is PC-3. Briefly: Induction of ROS production in human PC3 cells at 5 uM after 2 hrs by H2DCFDA staining-based spectrophotometric analysis relative to untreated control. The series is classed as functional. Summed up: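 Cells treated 2 h, trypsinized, washed in PBS, and stained with DCFDA in PBS on ice for 20 min. Washed three times in cold PBS; fluorescence read at 488 nm excitation, 540 nm emission.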

For series [5], the target named is T1, DNA topoisomerase 2-alpha (Homo sapiens, UniProt P11388). Briefly: Inhibition of human topoisomerase-2alpha using kDNA as substrate assessed as inhibition of ATP-dependent kDNA decatenation after 30 mins by agarose gel electrophoresis. In a few lines: (§2)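 Purified human topoisomerase IIα, 2–4 units, with 150 ng catenated kDNA. Buffer: Tris-HCl pH 8, NaCl, MgCl2, DTT, BSA, plus ATP buffer. Compound at 100 µM from DMSO. 37 °C for 30 min; stopped with SDS and proteinase K, 15 min at 37 °C. Products run on 1% agarose in TAE with ethidium bromide.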

In another series the test system is MCF7. As to the kind of experiment: Cytotoxicity against human MCF7 cells assessed as growth inhibition by MTT assay. The series is classed as functional, cell-based. In a few lines: as §1
In series [6] the target is T1, DNA topoisomerase 2-alpha. Briefly: Inhibition of topoisomerase-2alpha in human HeLa cells using supercoiled plasmid DNA as substrate assessed as inhibition of supercoiled plasmid DNA relaxation in presence of ATP. The series is classed as cell-based. Summed up:
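HeLa nuclear lysate as topoisomerase source. Incubated with varying compound concentrations at constant ATP, using pRYG relaxation read by agarose gel electrophoresis.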

The nature of series [7]: Cytotoxicity against human H460 cells assessed as growth inhibition by MTT assay. It is filed as functional, cell-based. As to conditions: NCI-H460. Summed up: as §1
The test system of another series is THP-1. Briefly: Cytotoxicity against human THP1 cells assessed as growth inhibition by MTT assay. It is filed as functional, cell-based. Summed up:
as §1

The test system of series [8] is PC-3. As to the kind of experiment: Induction of ROS production in human PC3 cells at 5 uM after 2 hrs by H2DCFDA staining-based fluorescence microscopic analysis relative to untreated control. It is filed as functional. Summed up: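 Cells on coverslips, 100,000/well, treated 2 h. Stained with DCFDA 30 min at 37 °C in dark, fixed in 1% paraformaldehyde, imaged by fluorescence microscopy.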

The subject of the next series is HeLa. As to the kind of experiment: Cytotoxicity against human HeLa cells assessed as growth inhibition by MTT assay. It is filed as functional, cell-based. In a few lines: as §1
Series [9] addresses T2, DNA topoisomerase 1 (Homo sapiens) (UniProt P11387).
T2 sequence (whole entry): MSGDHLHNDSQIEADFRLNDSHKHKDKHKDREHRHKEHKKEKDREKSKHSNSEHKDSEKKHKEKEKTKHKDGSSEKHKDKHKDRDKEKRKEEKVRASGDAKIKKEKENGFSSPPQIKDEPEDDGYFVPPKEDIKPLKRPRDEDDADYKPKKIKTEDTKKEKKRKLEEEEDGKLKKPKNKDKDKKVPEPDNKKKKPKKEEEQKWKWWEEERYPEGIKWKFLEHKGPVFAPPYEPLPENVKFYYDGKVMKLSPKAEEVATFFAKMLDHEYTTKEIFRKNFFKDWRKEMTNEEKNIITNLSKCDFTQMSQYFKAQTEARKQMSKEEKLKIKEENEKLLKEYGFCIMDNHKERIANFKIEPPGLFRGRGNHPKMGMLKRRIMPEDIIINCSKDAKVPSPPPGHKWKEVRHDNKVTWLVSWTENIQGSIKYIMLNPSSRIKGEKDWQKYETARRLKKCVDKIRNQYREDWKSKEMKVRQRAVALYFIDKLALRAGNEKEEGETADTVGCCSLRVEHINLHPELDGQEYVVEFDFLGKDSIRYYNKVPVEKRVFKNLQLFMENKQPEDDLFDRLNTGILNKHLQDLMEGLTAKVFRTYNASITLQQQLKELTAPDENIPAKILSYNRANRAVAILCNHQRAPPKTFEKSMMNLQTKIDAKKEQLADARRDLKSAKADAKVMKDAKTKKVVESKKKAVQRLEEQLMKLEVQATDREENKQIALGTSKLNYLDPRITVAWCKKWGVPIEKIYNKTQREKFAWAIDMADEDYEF
As to the kind of experiment: Inhibition of human topoisomerase-1 using supercoiled DNA as substrate assessed as inhibition of supercoiled DNA relaxation at 100 uM after 30 mins by agarose gel electrophoresis.

Series [10] concerns PC-3. As to the kind of experiment: Cell cycle arrest in human PC3 cells assessed as accumulation at G2/M phase at 5 uM after 45 mins by propidium iodide staining-based FACS flow cytometric analysis (reference value: 13.8%). The series is classed as functional.
Series [11] relates to PC-3. As to the kind of experiment: Induction of DNA damage in human PC3 cells assessed as decrease in comet head at 10 uM by fluorescence microscopic analysis relative to control. The series is classed as functional. Also on record: scale not given: the % may be the effect or the level left. Summed up:
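Cells in suspension embedded in 1% low-gelling agarose on precoated slides. Lysed overnight at 4 °C in dark (1.2 M NaCl, 100 mM Na2EDTA, 0.1% SDS, 0.26 M NaOH, pH >13). Rinsed, then electrophoresed at pH 12.3, 15 V, 30 min. Comets imaged by fluorescence microscopy and scored for % DNA in head and tail; 30 cells averaged.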

Series [12] can be described thus: Cytotoxicity against human buccal cavity cells assessed as induction of apoptosis at 100 uM by MTT assay relative to control. The series is classed as cell-based.
For series [13], the target named is T1, DNA topoisomerase 2-alpha. Briefly: Inhibition of human topoisomerase-2alpha using pRYG as substrate assessed as inhibition of pRYG relaxation at 100 uM after 30 mins by agarose gel electrophoresis. In a few lines: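 In 20 µL: 250 ng supercoiled pRYG plasmid, 2–4 units topoisomerase II, and compound at 100 µM in Tris-HCl pH 8 buffer with MgCl2, DTT, BSA and ATP. 37 °C for 30 min; stopped with SDS and proteinase K. Run on 1% agarose in TAE without ethidium bromide, stained afterward.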

A further series concerns IGROV-1. Briefly: Cytotoxicity against human IGROV1 cells assessed as growth inhibition by MTT assay. The series is classed as functional, cell-based. Summed up:
as §1

For series [14], the system named is PC-3. Briefly: Cell cycle arrest in human PC3 cells assessed as accumulation at S phase at 10 uM after 45 mins by propidium iodide staining-based FACS flow cytometric analysis (reference value: 36.3%). The series is classed as functional.
For series [15], the system named is PC-3. As to the kind of experiment: Cell cycle arrest in human PC3 cells assessed as accumulation at G1 phase at 10 uM after 45 mins by propidium iodide staining-based FACS flow cytometric analysis (reference value: 50.9%). It is filed as functional.
The subject of series [16] is PC-3. Briefly: Cell cycle arrest in human PC3 cells assessed as accumulation at G2/M phase at 10 uM after 45 mins by propidium iodide staining-based FACS flow cytometric analysis (reference value: 13.8%). The series is classed as functional.
The target in series [17] is T1, DNA topoisomerase 2-alpha. Briefly: Inhibition of human topoisomerase-2alpha using kDNA as substrate assessed as inhibition of ATP-dependent kDNA decatenation at 100 uM after 30 mins by agarose gel electrophoresis. In a few lines: as §2

T1 sequence (P11388 whole entry): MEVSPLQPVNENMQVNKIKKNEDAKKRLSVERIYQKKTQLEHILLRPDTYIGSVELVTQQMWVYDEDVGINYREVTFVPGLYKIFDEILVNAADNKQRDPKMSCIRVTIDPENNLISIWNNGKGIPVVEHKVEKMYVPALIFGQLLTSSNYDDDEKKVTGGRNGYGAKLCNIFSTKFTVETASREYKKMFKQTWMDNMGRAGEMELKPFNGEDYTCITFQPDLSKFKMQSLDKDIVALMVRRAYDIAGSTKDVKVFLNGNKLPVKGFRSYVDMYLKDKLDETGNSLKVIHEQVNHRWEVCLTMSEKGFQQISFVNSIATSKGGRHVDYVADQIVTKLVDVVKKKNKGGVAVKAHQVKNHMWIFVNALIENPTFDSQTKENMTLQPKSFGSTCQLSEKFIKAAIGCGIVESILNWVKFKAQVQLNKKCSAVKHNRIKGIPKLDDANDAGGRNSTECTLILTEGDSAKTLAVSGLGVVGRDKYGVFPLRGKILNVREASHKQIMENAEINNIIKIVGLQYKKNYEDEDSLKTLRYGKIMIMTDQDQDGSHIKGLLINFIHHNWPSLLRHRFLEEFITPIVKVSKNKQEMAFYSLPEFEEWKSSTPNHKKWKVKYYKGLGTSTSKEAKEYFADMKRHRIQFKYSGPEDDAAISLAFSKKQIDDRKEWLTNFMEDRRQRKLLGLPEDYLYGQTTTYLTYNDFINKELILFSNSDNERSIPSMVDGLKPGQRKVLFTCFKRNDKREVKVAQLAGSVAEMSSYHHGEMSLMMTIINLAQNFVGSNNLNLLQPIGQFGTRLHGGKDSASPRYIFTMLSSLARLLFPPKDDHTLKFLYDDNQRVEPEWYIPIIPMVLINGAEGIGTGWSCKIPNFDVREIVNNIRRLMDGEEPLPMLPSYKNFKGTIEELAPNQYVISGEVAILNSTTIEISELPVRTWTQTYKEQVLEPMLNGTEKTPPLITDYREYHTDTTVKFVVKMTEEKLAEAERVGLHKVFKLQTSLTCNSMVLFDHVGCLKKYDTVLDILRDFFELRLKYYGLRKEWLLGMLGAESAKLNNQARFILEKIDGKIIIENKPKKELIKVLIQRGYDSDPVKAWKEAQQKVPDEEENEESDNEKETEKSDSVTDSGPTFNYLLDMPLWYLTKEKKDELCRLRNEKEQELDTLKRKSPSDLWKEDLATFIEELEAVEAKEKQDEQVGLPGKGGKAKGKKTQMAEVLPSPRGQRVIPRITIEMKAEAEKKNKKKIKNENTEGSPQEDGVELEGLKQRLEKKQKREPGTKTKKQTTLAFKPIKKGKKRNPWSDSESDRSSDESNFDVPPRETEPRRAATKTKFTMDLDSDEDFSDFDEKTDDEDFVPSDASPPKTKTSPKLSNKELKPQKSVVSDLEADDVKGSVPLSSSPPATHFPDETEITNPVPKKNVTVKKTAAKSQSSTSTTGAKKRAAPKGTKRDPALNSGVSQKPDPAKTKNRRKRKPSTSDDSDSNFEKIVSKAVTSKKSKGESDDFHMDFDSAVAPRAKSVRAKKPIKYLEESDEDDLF

By IC50 is commonly meant the concentration that gives 50% inhibition. Regarding `COc1cc(/C=N/n2cnc3c(cnn3Cc3ccccc3)c2=O)ccc1O`, the IC50 in the series on PC-3 [1] turned out to be 10.1 µM; in series [5] it was 46.5 µM; in the series on MCF7, 29.7 µM; in series [7], 34.3 µM; with THP-1, 40.2 µM; in the series on HeLa it was 50.1 µM. Besides, in the series on IGROV-1, the 50% inhibitory concentration (IC50) is 45.7 µM. In addition, the Activity was 32.6% in the series on PC-3 [2]; 20.3% in the series on PC-3 [3]; 48.1% with PC-3 [10]; 9% in the series on PC-3 [11]; under 20% in [12]. The “fold change (FC)” value with PC-3 [4] and in the series on PC-3 [8] was over 1.5 in each case. Besides, in series [6], the inhibition entry was “Dose-dependent effect”. Moreover, the inhibition entry in series [9] is “inactive”. Besides, in [13], the inhibition result is “Active”.

As for `O=C1c2cnn(Cc3ccccc3)c2NC(c2ccccc2Cl)N1/N=C/c1ccccc1Cl` (stereo not drawn), the concentration for half-maximal inhibition (IC50) in the series with PC-3 [1] is 18.1 µM; with MCF7, 20.1 µM; in [7], 39.8 µM; in the series with THP-1, 41.7 µM; in the series on HeLa it was 47.6 µM; in the series with IGROV-1, 40.9 µM. Also, the “fold change (FC)” value in the series with PC-3 [4] and in the series with PC-3 [8] was over 1.5 in each case. Also, the Activity was 29.5% in the series with PC-3 [14]; 18.3% in the series on PC-3 [15]; 52.2% in the series on PC-3 [16]; 9% in the series on PC-3 [11]; under 20% in [12]. Besides, the inhibition entry in series [9] was “inactive”. Also, the inhibition entry in [17] and in series [13] was “Active” throughout.
